Reference: ChEMBL document CHEMBL1123634, “Design, synthesis, and testing of potential antisickling agents. 10. (2,2-Dimethylchroman-6-yl)alkanoic acids” (1987)

Experiments:
Format in all cases: functional
[1] = species: Homo sapiens; experiment: Antigelling activity expressed as ratio of soluble sickle hemoglobin (HbS) of compound (g/dL) and that of control at 20 mM concentration.
How it was run: (§1)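 Hofrichter-type solubility assay: HbS (final around 24 g/100 mL) incubated with drug at 5, 10, 20 and 40 mM, dithionite as deoxygenant. Drugs taken up as sodium salts (2 equiv NaHCO3) in 0.15 M phosphate buffer pH 7.4, 0.18 M stock, some with N-methylpiperazine added for solubility. Each spin run includes a no-drug dHbS control and a 40 mM phenylalanine control. Ratio is soluble HbS with drug (g/dL) over soluble HbS control (g/dL). Values are averages of duplicate runs.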

[2] = species: Homo sapiens; experiment: Antigelling activity expressed as ratio of soluble sickle hemoglobin (HbS) of compound (g/dL) and that of control at 5 mM concentration.; how it was run: as §1
[3] = species: Homo sapiens; experiment: Antigelling activity expressed as ratio of soluble sickle hemoglobin (HbS) of compound (g/dL) and that of control at 10 mM concentration; how it was run: as §1
[4] = species: Homo sapiens; experiment: Antigelling activity expressed as ratio of soluble sickle hemoglobin (HbS) of compound (g/dL) and that of control at 40 mM concentration; how it was run: as §1
[5] = species: Homo sapiens; experiment: Antigelling activity expressed as ratio of soluble sickle hemoglobin (HbS) of compound (g/dL) and that of control at 20 mM concentration; how it was run: as §1
[6] = species: Homo sapiens; experiment: Antigelling activity expressed as ratio of soluble sickle hemoglobin (HbS) of compound (g/dL) and that of control at 5 mM concentration; how it was run: as §1
[7] = species: Homo sapiens; experiment: Antigelling activity expressed as ratio of soluble sickle hemoglobin (HbS) of compound (g/dL) and that of control at 40 mM concentration.; how it was run: as §1
[8] = species: Homo sapiens; experiment: Antigelling activity expressed as ratio of soluble sickle hemoglobin (HbS) of compound (g/dL) and that of control at 10 mM concentration.; how it was run: as §1

**Q.** Which results are given for `CC(=O)OC(C/C(C)=C/C(=O)O)c1ccc2c(c1)CCC(C)(C)O2` (configuration not stated)?
**A.** Activity [1]: 1.085; Activity [2]: 1.01; Activity [3]: 1.03; Activity [4]: 1.188

**Q.** For `CC1(C)CCc2cc(CCCC(=O)O)ccc2O1`, which Activity [5] is on record?
**A.** The Activity was 1.144.

**Q.** What about the Activity [3] of the same compound?
**A.** Its Activity is 1.086.

**Q.** And the Activity [4]?
**A.** The Activity was 1.299.

**Q.** What about the Activity [6] of the same compound?
**A.** Its Activity is 1.052.

**Q.** Which results are given for `CC1(C)CCc2cc(CCC(=O)O)ccc2O1`?
**A.** Activity [2]: 1.045; Activity [5]: 1.164; Activity [3]: 1.077; Activity [4]: 1.297

**Q.** For `CC(C(=O)O)c1ccc2c(c1)CCC(C)(C)O2` (configuration not stated), which Activity [2] is on record?
**A.** The Activity was 1.011.

**Q.** What about the Activity [5] of the same compound?
**A.** Its Activity is 1.095.

**Q.** And the Activity [3]?
**A.** Its Activity is 1.028.

**Q.** And the Activity [4]?
**A.** Its Activity is 1.21.

**Q.** `CC1(C)CCc2cc(C(=O)O)ccc2O1` was tested. Which Activity [7] did it give?
**A.** The Activity was 1.226.

**Q.** And the Activity [5]?
**A.** Its Activity is 1.108.

**Q.** What about the Activity [3] of the same compound?
**A.** The Activity was 1.043.

**Q.** What about the Activity [6] of the same compound?
**A.** Its Activity is 1.044.

**Q.** What does the source list for `CC(C)(Oc1ccc(Cl)cc1)C(=O)O` [CLOFIBRIC ACID]?
**A.** Activity [7]: 1.302; Activity [2]: 1.018; Activity [5]: 1.155; Activity [3]: 1.064

**Q.** Which results are given for `Cc1ccc(C)c(OCCCC(C)(C)C(=O)O)c1` [GEMFIBROZIL]?
**A.** Activity [5]: 1.117; Activity [8]: 1.073; Activity [4]: 1.234; Activity [6]: 1.04

**Q.** How did the Activity [1] turn out when `N[C@@H](Cc1ccccc1)C(=O)O` [PHENYLALANINE] was run?
**A.** Its Activity is 1.093.

**Q.** And the Activity [8]?
**A.** The Activity was 1.048.

**Q.** And the Activity [4]?
**A.** Its Activity is 1.178.

**Q.** And the Activity [6]?
**A.** The Activity was 1.036.
